Columns and labels:
DU-145 = assay: Cytotoxicity against human DU145 cells after 48 hrs by SRB assay; assay type: functional, cell-based; settings: Homo sapiens, DU-145, 48 h; for CC50: read-out: LC50 (the source's name)
Summary of the method: (§1)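 Cells grown in RPMI 1640 with 10% FBS and penicillin/streptomycin at 37 °C and 5% CO₂, trypsinized, then seeded at 5 × 10³/well. After 18 h drug-free attachment, samples in DMSO/EtOH/PBS (0.5:0.5:99) were added for 48 h continuous exposure. Cells were fixed with cold TCA (1 h, 4 °C) and stained with SRB (10 min). Tris-solubilized stain read at 490 nm. Triplicate wells, mean ± SD; GI₅₀ derived.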

[1] = Cytotoxicity against human IGROV cells after 48 hrs by SRB assay; assay type: functional; settings: for CC50: read-out: LC50 (the source's name); summary of the method: as §1
[2] = Cytotoxicity against human IGROV-ET cells after 48 hrs by SRB assay; assay type: functional; settings: for CC50: read-out: LC50 (the source's name); summary of the method: as §1
SK-BR-3 = assay: Cytotoxicity against human SKBR3 cells after 48 hrs by SRB assay; assay type: functional; settings: SK-BR-3, 48 h; for CC50: read-out: LC50 (the source's name); summary of the method: as §1
SK-MEL-28 = assay: Cytotoxicity against human SK-MEL-28 cells after 48 hrs by SRB assay; assay type: functional, cell-based; settings: Homo sapiens, SK-MEL-28, 48 h; for CC50: read-out: LC50 (the source's name); summary of the method: as §1
A549 = assay: Cytotoxicity against human A549 cells after 48 hrs by SRB assay; assay type: functional, cell-based; settings: Homo sapiens, A549, 48 h; summary of the method: as §1
K562 = assay: Cytotoxicity against human K562 cells after 48 hrs by SRB assay; assay type: functional; settings: K562, 48 h; for CC50: read-out: LC50 (the source's name); summary of the method: as §1
PANC-1 = assay: Cytotoxicity against human PANC1 cells after 48 hrs by SRB assay; assay type: functional; settings: PANC-1, 48 h; for CC50: read-out: LC50 (the source's name); summary of the method: as §1
HT-29 = assay: Cytotoxicity against human HT29 cells after 48 hrs by SRB assay; assay type: functional, cell-based; settings: Homo sapiens, HT-29, 48 h; for CC50: read-out: LC50 (the source's name); summary of the method: as §1
LoVo [3] = assay: Cytotoxicity against human LoVo cells after 48 hrs by SRB assay; assay type: functional; settings: for CC50: read-out: LC50 (the source's name)
LoVo [4] = assay: Cytotoxicity against human doxorubicin resistant LoVo cells after 48 hrs by SRB assay; assay type: functional; settings: for CC50: read-out: LC50 (the source's name); summary of the method: as §1
HeLa = assay: Cytotoxicity against human HeLa cells after 48 hrs by SRB assay; assay type: functional; settings: for CC50: read-out: LC50 (the source's name); summary of the method: as §1
[5] = Cytotoxicity against human HeLa-APL cells after 48 hrs by SRB assay; assay type: functional; summary of the method: as §1

Compound	GI50 (DU-145; read-out: GI50) [nM]	CC50 (DU-145) [nM]	CC50 [1] [nM]	GI50 ([2]; read-out: GI50) [nM]	CC50 [2] [nM]	CC50 (SK-MEL-28) [nM]	LC50 (A549) [nM]	CC50 (K562) [nM]	GI50 (PANC-1) [nM]	TGI (PANC-1) [nM]	CC50 (PANC-1) [nM]	GI50 (HT-29) [nM]	TGI (HT-29) [nM]	CC50 (HT-29) [nM]	TGI (LoVo [3]) [nM]	CC50 (LoVo [3]) [nM]	CC50 (LoVo [4]) [nM]	GI50 (HeLa) [nM]	CC50 (HeLa) [nM]	LC50 (concentration giving 50% net cell kill) [5] [nM]	also measured
C/C=C1\NC(=O)[C@H](Cc2ccc3ccccc3c2)NC(=O)[C@@H](C(C)C)NC(=O)[C@@H]([C@H](C)CC)NC(=O)[C@H](NC(=O)[C@H](NC(=O)[C@H](CCCN)NC(=O)[C@H]2CCCN2C(=O)[C@H](NC(=O)[C@@H](NC(=O)[C@@H](NC(=O)[C@H](NC(=O)CCCC(C)C)C(C)C)[C@@H](C)O)C(C)C)C(C)C)[C@H](C)CC)[C@H](C)OC(=O)[C@H](C(C)C)NC1=O	50.9	224	44.3	46.4	120	339	343	1320	606	909	1370	37.9	39.1	60.9	22.9	34.4	148	71.6	220	205	GI50 (DU-145): 116 nM; GI50 [1]: 37.2 nM; GI50 ([1]; read-out: GI50): 27.3 nM; TGI [2]: 60.4 nM; GI50 (SK-BR-3): 18.8 nM; GI50 (SK-BR-3; read-out: GI50): 21.7 nM; CC50 (SK-BR-3): 32.7 nM; GI50 (SK-MEL-28): 213 nM; GI50 (SK-MEL-28; read-out: GI50): 135 nM; GI50 (A549): 194 nM; GI50 (A549; read-out: GI50): 110 nM; GI50 (K562): 287 nM; TGI (K562): 679 nM; GI50 (LoVo [4]): 29.5 nM; TGI (LoVo [4]): 29 nM; TGI (HeLa): 94.6 nM; GI50 [5]: 77.5 nM; TGI [5]: 91.7 nM
C/C=C1\NC(=O)[C@H](Cc2ccccc2)N(C)C(=O)[C@@H](C(C)C)NC(=O)[C@@H]([C@H](C)CC)NC(=O)[C@H](NC(=O)[C@H](NC(=O)[C@H](CCCN)NC(=O)[C@H]2CCCN2C(=O)[C@H](NC(=O)[C@@H](NC(=O)[C@@H](NC(=O)[C@H](NC(=O)CC[C@@H](C)CC)C(C)C)[C@@H](C)O)C(C)C)C(C)C)[C@H](C)CC)[C@H](C)OC(=O)[C@H](C(C)C)NC1=O	1230	1030	493	999	451	1190	999	1410	1920	2100	2000	274	236	220	431	486	305	528	781	936	TGI (DU-145): 1130 nM; GI50 [1]: 596 nM; GI50 ([1]; read-out: GI50): 862 nM; GI50 [2]: 642 nM; TGI (SK-BR-3): 286 nM; GI50 (SK-BR-3; read-out: GI50): 324 nM; CC50 (SK-BR-3): 76.8 nM; TGI (SK-MEL-28): 1270 nM; GI50 (SK-MEL-28; read-out: GI50): 1350 nM; TGI (A549): 1130 nM; GI50 (A549; read-out: GI50): 1300 nM; GI50 (K562): 2140 nM; TGI (K562): 1730 nM; GI50 (LoVo [3]): 386 nM; GI50 (LoVo [4]): 318 nM; TGI (LoVo [4]): 311 nM; TGI (HeLa): 766 nM; GI50 [5]: 1110 nM; TGI [5]: 1020 nM
CC[C@@H]1NC(=O)[C@H](Cc2ccccc2)NC(=O)[C@@H](C(C)C)NC(=O)[C@@H]([C@H](C)CC)NC(=O)[C@H](NC(=O)[C@H](NC(=O)[C@H](CCCN)NC(=O)[C@H]2CCCN2C(=O)[C@H](NC(=O)[C@@H](NC(=O)[C@@H](NC(=O)[C@H](NC(=O)CCCC(C)C)C(C)C)[C@@H](C)O)C(C)C)C(C)C)[C@H](C)CC)[C@H](C)OC(=O)[C@H](C(C)C)NC1=O	3050	1700	1390	1640	1170	1980	1830	4260	3090	4980	2830	7350	9270	5250	3860	4930	2930		1600	1840	TGI (DU-145): 3070 nM; TGI [1]: 2220 nM; GI50 ([1]; read-out: GI50): 2810 nM; TGI [2]: 1430 nM; TGI (SK-MEL-28): 3830 nM; GI50 (SK-MEL-28; read-out: GI50): 4480 nM; GI50 (LoVo [3]): 3030 nM; GI50 (LoVo [4]): 2720 nM; TGI (LoVo [4]): 2820 nM
C/C=C1\NC(=O)[C@H](Cc2ccccc2)NC(=O)[C@@H](C(C)C)NC(=O)[C@@H]([C@H](C)CC)NC(=O)[C@H](NC(=O)[C@H](NC(=O)[C@H](CCCNC(=O)c2cc(F)c(F)c(F)c2F)NC(=O)[C@H]2CCCN2C(=O)[C@H](NC(=O)[C@@H](NC(=O)[C@@H](NC(=O)[C@H](NC(=O)CCCC(C)C)C(C)C)[C@@H](C)O)C(C)C)C(C)C)[C@H](C)CC)[C@H](C)OC(=O)[C@H](C(C)C)NC1=O	726	831	274	332	441	1060	1040	172	1580	1580	1580	116	95.1	202	93.8	104	87.8	288	861	869	GI50 (DU-145): 831 nM; GI50 [1]: 217 nM; GI50 ([1]; read-out: GI50): 182 nM; GI50 [2]: 357 nM; TGI (SK-MEL-28): 1060 nM; GI50 (SK-MEL-28; read-out: GI50): 984 nM; TGI (A549): 1040 nM; GI50 (A549; read-out: GI50): 1040 nM; GI50 (LoVo [3]): 84.2 nM; TGI (HeLa): 685 nM; GI50 [5]: 493 nM; TGI [5]: 595 nM
C/C=C1\NC(=O)[C@H](Cc2ccccc2)NC(=O)[C@@H](C(C)C)NC(=O)[C@@H]([C@H](C)CC)NC(=O)[C@H](NC(=O)[C@H](NC(=O)[C@H](CCCN)NC(=O)[C@H]2CCCN2C(=O)[C@H](NC(=O)[C@@H](NC(=O)[C@@H](NC(=O)[C@@H](CCC(=O)O)NC(=O)CCCC(C)C)[C@@H](C)O)C(C)C)C(C)C)[C@H](C)CC)[C@H](C)OC(=O)[C@H](C(C)C)NC1=O	2840	1660	844	1310	705	1950	1800	3040	5310	4880	2770	2910	2960	3010	2200	2490	2430	2940	1570	1800	TGI (DU-145): 3010 nM; GI50 [2]: 969 nM; TGI (SK-MEL-28): 3750 nM; GI50 (SK-MEL-28; read-out: GI50): 3730 nM; TGI (A549): 2960 nM; GI50 (A549; read-out: GI50): 3250 nM; GI50 (LoVo [3]): 1950 nM; GI50 (LoVo [4]): 2030 nM; TGI (LoVo [4]): 2220 nM; TGI (HeLa): 2720 nM; GI50 [5]: 2910 nM; TGI [5]: 3570 nM
C/C=C1\NC(=O)[C@H](Cc2ccccc2)NC(=O)[C@@H](C(C)C)NC(=O)[C@@H]([C@H](C)CC)NC(=O)[C@H](NC(=O)[C@H](NC(=O)[C@H](CCCN)NC(=O)[C@H]2CCCN2C(=O)[C@H](NC(=O)[C@@H](NC(=O)[C@@H](NC(=O)CNC(=O)CCCC(C)C)[C@@H](C)O)C(C)C)C(C)C)[C@H](C)CC)[C@H](C)OC(=O)[C@H](C(C)C)NC1=O		1750	1430		1200	2040	1890	4390	499	1250	2110	10900	9540	5410	8900	5180	5200	672	1650	1890	GI50 (K562): 3850 nM; TGI (K562): 11400 nM; GI50 (LoVo [3]): 8760 nM; GI50 (LoVo [4]): 11100 nM; TGI (LoVo [4]): 9100 nM; TGI (HeLa): 1320 nM
C/C=C1\NC(=O)[C@H](Cc2ccccc2)NC(=O)[C@@H](C(C)C)NC(=O)[C@@H]([C@H](C)CC)NC(=O)[C@H](NC(=O)[C@H](NC(=O)[C@H](CCCN)NC(=O)[C@H]2CCCN2C(=O)[C@H](NC(=O)[C@@H](NC(=O)[C@@H](NC(=O)[C@H](NC(=O)CC[C@@H](C)[C@H]2CC[C@H]3[C@@H]4CC[C@@H]5C[C@H](O)CC[C@]5(C)[C@H]4CC[C@]23C)C(C)C)[C@@H](C)O)C(C)C)C(C)C)[C@H](C)CC)[C@H](C)OC(=O)[C@H](C(C)C)NC1=O	5100	3310	2710	4400	2280	3870	3580	8320	4350	9720	5520			10300	16900	9830	9860	740	3130	3580	TGI (DU-145): 6000 nM; TGI [2]: 5580 nM; GI50 (LoVo [3]): 14900 nM; TGI (HeLa): 5420 nM
